Results pooled from the literature.
Lines come from different studies, so protocols differ.
HLA class I histocompatibility antigen, B alpha chain: HLA class I histocompatibility antigen, B alpha chain (Homo sapiens, UniProt P01889)
HTR2B: 5-hydroxytryptamine receptor 2B (HTR2B, Homo sapiens, UniProt P41595)
HTR2C: 5-hydroxytryptamine receptor 2C (HTR2C, Homo sapiens, UniProt P28335)

O=C(O)CC(O)(CC(=O)O)C(=O)O has a Ki of 4100 µM (Tyrosine-protein phosphatase non-receptor type 5 (PTPN5, Homo sapiens, UniProt P54829); enzyme activity, inhibitor).
For CC[C@H](C)[C@H](NC(=O)[C@@H]1CCCN1C(=O)[C@H](Cc1c[nH]cn1)NC(=O)[C@H](CCCCN)NC(=O)[C@H](Cc1ccc(O)cc1)NC(=O)[C@@H](NC(=O)[C@@H](N)Cc1ccc(O)cc1)[C@@H](C)O)C(=O)N[C@@H](Cc1ccc(O)cc1)C(=O)N[C@@H](CC(C)C)C(=O)O, the IC50 was 17.7 µM (HLA class I histocompatibility antigen, B alpha chain; cell-free assay).
COc1cc(C(F)(F)F)c(OC)cc1C1CCCNC1 (centres unmarked) gave an EC50 of 0.12 µM (HTR2B; G protein activation, agonist, BRET).
COc1cc2c(cc1OC)-c1c(OC)c(OC)cc3c1[C@H](C2)N(C)CC3 has a Ki of 0.216 µM (HTR2B; ligand displacement, radioligand).
CC(C)C[C@H](NC(=O)[C@@H]1CCCN1C(=O)[C@H](Cc1c[nH]c2ccccc12)NC(=O)[C@H](CC(=O)O)NC(=O)[C@H](Cc1ccc(O)cc1)NC(=O)[C@@H](NC(=O)[C@@H](N)Cc1ccc(O)cc1)C(C)C)C(=O)N[C@H](C(=O)N[C@@H](Cc1ccccc1)C(=O)O)[C@@H](C)O gave an IC50 of 24.2 µM (HLA class I histocompatibility antigen, B alpha chain; cell-free assay).
The IC50 of O=C1Nc2ccc3ncsc3c2/C1=C/c1cnc[nH]1 is reported as 27.5 µM (Serine/threonine-protein kinase Nek6 (NEK6, Homo sapiens, UniProt Q9HC98); enzyme activity, inhibitor).
CC[C@H](C)[C@H](NC(=O)[C@@H](N)CCC(=O)O)C(=O)N[C@@H](C)C(=O)N1CCC[C@H]1C(=O)N[C@H](C(=O)N[C@@H](CC(C)C)C(=O)N[C@@H](Cc1c[nH]cn1)C(=O)N[C@@H](CO)C(=O)N[C@H](C(=O)O)[C@@H](C)OP(=O)(O)O)C(C)C gave a Kd of 0.0272 µM (Serine/threonine-protein kinase PLK1, polo-box (PLK1, Homo sapiens, UniProt P53350); binding, MST; pH 8).
The IC50 of Nc1ncnc2c1ncn2[C@@H]1O[C@H](C[C@@H](N)CC[C@H](N)C(=O)O)[C@@H](O)[C@H]1O is reported as 9.02 µM (mRNA cap guanine-N(7) methyltransferase (RNMT, Homo sapiens, UniProt O43148); enzyme activity, inhibitor).
For CC[C@H](C)[C@H](NC(=O)[C@@H](NC(=O)[C@H](CCCCN)NC(=O)[C@H](Cc1c[nH]cn1)NC(=O)[C@H](Cc1ccc(O)cc1)NC(=O)[C@H](CCSC)NC(=O)[C@@H](N)CCCNC(=N)N)C(C)C)C(=O)N[C@H](C(=O)N[C@@H](Cc1ccccc1)C(=O)O)[C@@H](C)O, the IC50 was 1.75 µM (HLA class I histocompatibility antigen, B alpha chain; cell-free assay).
COc1cc2c(cc1OC)CN(CCc1ccc(NC(=O)c3cccc4c(=O)c5cccc(OC)c5[nH]c34)cc1)CC2 has a Ki of 0.222 µM (HTR2B; cell-free assay).
The Ki of COc1cc2c3c(c1OC)-c1c(OC)ccc(Cl)c1CC3N(C)CC2 (racemic) is reported as 0.792 µM (HTR2C; cell-free assay, radioligand).
O=[N+]([O-])c1ccc(O)c([N+](=O)[O-])c1 has a Kd of > 50 µM (Casein kinase I isoform delta (CSNK1D, Homo sapiens, UniProt P48730); binding, SPR).
For CC[C@H](C)[C@H](NC(=O)[C@@H](N)CCSC)C(=O)N[C@@H](Cc1ccccc1)C(=O)N[C@@H](CC(=O)O)C(=O)N[C@@H](CCCCN)C(=O)N1CCC[C@H]1C(=O)N[C@H](C(=O)N[C@@H](Cc1ccc(O)cc1)C(=O)N[C@@H](Cc1ccccc1)C(=O)O)C(C)C, the IC50 was 36 µM (HLA class I histocompatibility antigen, B alpha chain; cell-free assay).
COc1cc(CCNC(CO)c2ccccc2)c(OC)cc1C#N (centres unmarked) has an EC50 of 2.9 µM (HTR2C; G protein activation, agonist, BRET).
With CCCCC1CNC2CCc3ccc(OC)cc3C12 (racemic) the Ki was 0.171 µM (HTR2B; ligand displacement, radioligand).
CCCC(NCCc1cc(OC)c(C#N)cc1OC)c1ccccc1O (centres unmarked) gave an EC50 of 7.9 µM (HTR2C; calcium signal, agonist).
With CC(C)C[C@H](NC(=O)[C@H](CCC(N)=O)NC(=O)[C@H](CCCNC(=N)N)NC(=O)[C@H](CO)NC(=O)[C@H](Cc1ccc(O)cc1)NC(=O)[C@H](CC(C)C)NC(=O)[C@@H](N)CCCNC(=N)N)C(=O)N[C@@H](Cc1c[nH]cn1)C(=O)N[C@@H](Cc1ccccc1)C(=O)O the IC50 was 7.67 µM (HLA class I histocompatibility antigen, B alpha chain; cell-free assay).
